Measured values published in ChEMBL document CHEMBL1145067, “3'-C-branched-chain-substituted nucleosides and nucleotides as potent inhibitors of Mycobacterium tuberculosis thymidine monophosphate kinase” (J Med Chem, 2003).

Assays:
[1] = target: T1, Thymidylate kinase (Mycobacterium tuberculosis, UniProt P9WKE1); test: In Vitro inhibition of Thymidine […] Kinase of Mycobacterium tuberculosis (TMPKm)
T1 sequence (P9WKE1 whole entry): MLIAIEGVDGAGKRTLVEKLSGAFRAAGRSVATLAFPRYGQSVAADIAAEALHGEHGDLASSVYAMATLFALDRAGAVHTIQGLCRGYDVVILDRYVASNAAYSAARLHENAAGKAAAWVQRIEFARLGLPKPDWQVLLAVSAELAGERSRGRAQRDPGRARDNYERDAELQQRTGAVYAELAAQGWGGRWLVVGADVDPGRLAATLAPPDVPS
Outline: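 Recombinant TMPKmt or human TMPKh overexpressed in E. coli. ATP was fixed at 0.5 mM and dTMP at 0.05 mM; analogues were varied over 0.01–4 mM.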

[2] = ratio of Ki (Ki TMPKh / KiTMPKmt) was determined
[3] = ratio of Ki (Km TMPKh / Ki TMPKmt) was determined
[4] = ratio of Km (Km TMPKh / Km TMPKmt) was determined
[5] = target: Thymidylate kinase (Homo sapiens) (UniProt P23919); test: In Vitro inhibition of […] (TMPKh); No inhibition at 4000 uM
Sequence of Thymidylate kinase (Homo sapiens) (P23919 whole entry, looked up): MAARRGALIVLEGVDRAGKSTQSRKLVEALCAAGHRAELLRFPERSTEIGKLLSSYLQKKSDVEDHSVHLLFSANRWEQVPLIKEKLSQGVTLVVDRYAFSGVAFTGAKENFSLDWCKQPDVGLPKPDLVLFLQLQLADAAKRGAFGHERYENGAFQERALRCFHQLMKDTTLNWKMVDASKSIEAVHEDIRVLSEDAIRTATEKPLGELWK

Row | Compound | Ki [1] [µM] | SI [2] | other results
1 | Cc1cn([C@H]2C[C@H](N=[N+]=[N-])[C@@H](CO)O2)c(=O)[nH]c1=O [ZIDOVUDINE] | 28 |  | 
2 | Cc1cn([C@H]2C[C@H](CN=[N+]=[N-])[C@@H](COP(=O)(O)O)O2)c(=O)[nH]c1=O | 12 | 2.7 | 
3 | Cc1cn([C@H]2C[C@H](CN)[C@@H](CO)O2)c(=O)[nH]c1=O | 57 | 3.9 | 
4 | Cc1cn([C@H]2C[C@H](CF)[C@@H](COP(=O)(O)O)O2)c(=O)[nH]c1=O | 15 | 2.7 | 
5 | Cc1cn([C@H]2C[C@H](N=[N+]=[N-])[C@@H](COP(=O)(O)O)O2)c(=O)[nH]c1=O |  |  | SI [3]: 1.2
6 | Cc1cn([C@@H]2O[C@H](CO)[C@@H](CN)[C@H]2O)c(=O)[nH]c1=O | 393 | 0.3 | 
7 | Cc1cn([C@H]2C[C@H](CO)[C@@H](CO)O2)c(=O)[nH]c1=O | 41 | 10 | 
8 | Cc1cn([C@@H]2O[C@H](COP(=O)(O)O)[C@@H](CN=[N+]=[N-])[C@H]2O)c(=O)[nH]c1=O | 116 |  | 
9 | Cc1cn([C@H]2C[C@H](CCO)[C@@H](CO)O2)c(=O)[nH]c1=O | 156 |  | 
10 | Cc1cn([C@H]2C[C@H](CN)[C@@H](COP(=O)(O)O)O2)c(=O)[nH]c1=O | 10.5 | 0.4 | 
11 | Cc1cn([C@H]2C[C@H](CO)[C@@H](COP(=O)(O)O)O2)c(=O)[nH]c1=O | 29 | 1.5 | 
12 | Cc1cn([C@H]2C[C@H](O)[C@@H](COP(=O)(O)O)O2)c(=O)[nH]c1=O |  |  | SI [4]: 1.1
13 | Cc1cn([C@H]2C[C@H](CF)[C@@H](CO)O2)c(=O)[nH]c1=O | 45 | 21.6 | 
14 | Cc1cn([C@H]2C[C@H](CN=[N+]=[N-])[C@@H](CO)O2)c(=O)[nH]c1=O | 40 | 26 | 
15 | Cc1cn([C@@H]2O[C@H](CO)[C@@H](CN=[N+]=[N-])[C@H]2O)c(=O)[nH]c1=O | 770 |  | NI [5]: No inhibition at 4000 uM
16 | Cc1cn([C@@H]2O[C@H](COP(=O)(O)O)[C@@H](CN)[C@H]2O)c(=O)[nH]c1=O | 315 | 0.9 | 
